RGS4 inh – human RGS4 inhibition; HEK293 M3R/RGS4 inducible, Fluo-4 calcium flux; active compounds read high; triggered by carbachol at its EC20; P49798; 0.45% of 310,000 active; B-score at 10 µM; AID 463165;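 active = B-score, a plate-corrected calcium signal, over three deviations above library mean, with baseline fluorescence within five deviations of library mean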;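 note: RGS4 expression induced by doxycycline in cells with stable M3 receptor; B-score is computed from the integrated fluorescence ratio over baseline after carbachol; higher B-score means a larger calcium signal and so more RGS4 inhibition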
Target sequence (P49798 whole entry, looked up): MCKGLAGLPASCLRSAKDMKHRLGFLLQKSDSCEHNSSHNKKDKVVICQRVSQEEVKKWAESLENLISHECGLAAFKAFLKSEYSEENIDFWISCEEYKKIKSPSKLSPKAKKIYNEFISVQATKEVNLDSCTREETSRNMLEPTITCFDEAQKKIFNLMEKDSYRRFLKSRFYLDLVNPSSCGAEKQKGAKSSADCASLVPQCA
MrgX1 ag – agonists of human MrgX1 receptor | 0.44% of 310,000 active | Q96LB2 | AID 588627 | B-score at 10 µM | MrgX1-HEK293 cells, Fluo-4 calcium fluorescence, agonist mode; active compounds read high;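 active = calcium response B-score plate-corrected fluorescence ratio at least 3 library SD, with starting fluorescence B-score inside 5 SD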
Target sequence (Q96LB2 whole entry, looked up): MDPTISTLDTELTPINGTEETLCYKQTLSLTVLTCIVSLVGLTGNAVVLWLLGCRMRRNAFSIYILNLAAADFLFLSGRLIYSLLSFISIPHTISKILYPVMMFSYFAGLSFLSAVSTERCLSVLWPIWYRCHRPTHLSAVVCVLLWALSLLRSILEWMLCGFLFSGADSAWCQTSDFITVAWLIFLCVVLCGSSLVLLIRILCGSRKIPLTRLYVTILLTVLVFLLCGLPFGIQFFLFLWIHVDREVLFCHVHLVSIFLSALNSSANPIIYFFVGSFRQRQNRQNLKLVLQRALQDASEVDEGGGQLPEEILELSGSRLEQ
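Material: HEK293 cells stably expressing human MrgX1 receptor | Quantity: 15,000 cells per well | Times: Cells plated overnight, dye loaded 0.5 h 37 °C, 0.5 h room temperature | Measured by: Kinetic Fluo-4 NW fluorescence of intracellular calcium | Control set: Positive and negative controls per plate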
RGS4 pot – RGS4 potentiation or activation | HEK293 M3R/inducible RGS4, carbachol calcium flux Fluo4; active compounds read low | B-score at 10 µM | 0.92% of 310,000 active | AID 463111;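 active = B-score of the integrated calcium signal more than 4 SD below the library mean, with starting fluorescence not abnormally high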;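 note: negative B-score means reduced calcium response which marks RGS4 activation or potentiation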
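Assay system: HEK293 FlpIn-TREx cells, stable M3R, doxycycline-inducible RGS4 / Probe or stimulus: carbachol, ECmax concentration / Times: overnight RGS4 induction, 30 min dye load 37 °C, 20 min compound RT / Signal: kinetic calcium fluorescence imaging with Fluo4-AM dye, 2 µM / Measure: Agonist-evoked peak-minus-minimum fluorescence over baseline, integrated ratio, B score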
MrgX1 allo act – human MrgX1 positive allosteric modulation, primary screen. AID 588675. B-score at 10 µM. MrgX1-HEK293, Fluo-4 calcium flux, FDSS; active compounds read high. Q96LB2. 0.63% of 310,000 active;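 active = plate-corrected calcium response at least 3 library SD above typical, normal starting fluorescence, not activating the receptor alone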;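 note: compound read alongside a low EC10 to EC30 dose of BAM8-22 agonist; peak minus trough fluorescence over baseline measured at the second addition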
MrgX1 antagonist – blocks BAM8-22 activation of human MrgX1 receptor. Q96LB2. MRGX1-HEK293 calcium flux, Fluo-4, BAM8-22 antagonism; active compounds read low. B-score at 10 µM. 1.3% of 310,000 active;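 active = calcium-response B-score plate-corrected more than 3 library SD below zero, starting fluorescence within 5 deviations, no agonist response on first addition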;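 note: peak minus trough fluorescence over baseline after final BAM8-22 challenge near maximal dose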
RGS4 inh valid – RGS4 inhibitor validation; shares compounds with RGS4 inh; HEK293 M3R/RGS4, carbachol calcium Fluo-4 fluorescence; carbachol added at its EC20; 0 = buffer wells, 100 = carbachol control; calcium response, % at 10 µM; 65% of 1,700 active;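 active = duplicate-averaged calcium response above the buffer-only control mean plus 5 SD of those controls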;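 note: integrated fluorescence ratio F max minus min over baseline F0; higher response in RGS4-induced cells means RGS4 inhibition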
M3R Ca ctr – non-induced cell nonspecific activity of RGS4 inhibitors; shares compounds with RGS4 inh; HEK293 M3R non-induced, carbachol calcium Fluo-4; submaximal (EC20) carbachol stimulus; buffer wells 0%, carbachol control wells 100%; activity (percent), % at 10 µM; 20% of 1,900 active; call rule not given here;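 note: RGS4 induction absent so cells express M3R without RGS4; higher means more calcium signal and flags a non-specific hit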
M3R basal Ca ctr – second RGS4 inhibitor counter-screen in uninduced cells lacking carbachol. shares compounds with RGS4 inh. HEK293 M3R/RGS4 non-induced, Fluo-4 calcium, no carbachol; normalised: buffer wells 0%, carbachol wells 100%. calcium response (agonist-mode artifact), % at 10 µM. 22% of 1,900 active. AID 493001;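 active = duplicate-averaged calcium rise in uninduced cells above buffer wells' mean plus 5 SD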
Starred values were filed as active, the others as inactive. Compounds with a hit are over-represented: about 3.5% of the library has one in this group of screens.

How did N#C/C(=C\c1cccc([N+](=O)[O-])c1)c1nnc2n1CCCCC2 do in these assays?
RGS4 inh: 6.06*; MrgX1 ag: inactive; RGS4 pot: inactive; MrgX1 allo act: inactive; MrgX1 antagonist: inactive; RGS4 inh valid: 15.5%*; M3R Ca ctr: inactive; M3R basal Ca ctr: inactive

Results for COC(=O)c1cc(=O)n(CCc2ccc(OC)cc2)c(=Nc2ccc(F)c(Cl)c2)s1 ?
RGS4 inh: inactive; MrgX1 ag: inactive; RGS4 pot: inactive; MrgX1 allo act: inactive; MrgX1 antagonist: inactive; RGS4 inh valid: inactive; M3R Ca ctr: inactive; M3R basal Ca ctr: 19.0%*

What do the screens show for `COc1ccc(Cl)cc1NC(=O)c1c(-c2ccccc2)noc1C`?
RGS4 inh: inactive; MrgX1 ag: inactive; RGS4 pot: inactive; MrgX1 allo act: inactive; MrgX1 antagonist: inactive

Results for Cc1cc2oc(=O)cc(CN3CCCCC3)c2cc1O ?
RGS4 inh: inactive; MrgX1 ag: inactive; RGS4 pot: inactive; MrgX1 allo act: inactive; MrgX1 antagonist: inactive

How did CCOCCCNC1=C(Cl)C(=O)c2ccccc2C1=O do in these assays?
RGS4 inh: 5.55*; MrgX1 ag: inactive; RGS4 pot: inactive; MrgX1 allo act: inactive; MrgX1 antagonist: inactive; RGS4 inh valid: 30.0%*; M3R Ca ctr: inactive; M3R basal Ca ctr: inactive

What do the screens show for `CN1CCCC(OC(=O)c2cccc(Br)c2)C1` (stereo not given)?
RGS4 inh: inactive; MrgX1 ag: inactive; RGS4 pot: inactive; MrgX1 allo act: inactive; MrgX1 antagonist: inactive

What do the screens show for `O=C1NC(=O)/C(=C/c2ccc(-c3cc(C(=O)O)ccc3Cl)o2)S1`?
RGS4 inh: 6.16*; MrgX1 ag: inactive; RGS4 pot: inactive; MrgX1 allo act: inactive; MrgX1 antagonist: inactive; RGS4 inh valid: 12.5%*; M3R Ca ctr: inactive; M3R basal Ca ctr: inactive

Results for CCn1c2ccccc2c2cc(/C=N/NC(=O)c3cc(O)cc(O)c3)ccc21 ?
RGS4 inh: 8.96*; MrgX1 ag: inactive; RGS4 pot: inactive; MrgX1 allo act: inactive; MrgX1 antagonist: inactive; RGS4 inh valid: 42.5%*; M3R Ca ctr: 31.0%*; M3R basal Ca ctr: inactive

What do the screens show for `COc1ccc(C(=O)Nc2ccccc2C(=O)NCc2cccnc2)cc1`?
RGS4 inh: inactive; MrgX1 ag: inactive; RGS4 pot: inactive; MrgX1 allo act: inactive; MrgX1 antagonist: inactive

How did COc1ccc2[nH]c(=O)c(C(c3nnnn3CC3CCCO3)N3CCCCC3)cc2c1 (stereo not given) do in these assays?
RGS4 inh: inactive; MrgX1 ag: inactive; RGS4 pot: inactive; MrgX1 allo act: inactive; MrgX1 antagonist: inactive

How did Cc1c(Br)c([N+](=O)[O-])nn1CC(=O)N1CCc2ccccc2C1 do in these assays?
RGS4 inh: inactive; MrgX1 ag: inactive; RGS4 pot: inactive; MrgX1 allo act: inactive; MrgX1 antagonist: inactive

What do the screens show for `CCC(C)Nc1nc2c(c(=O)[nH]c(=O)n2C)n1CCC(C)C` (stereo not given)?
RGS4 inh: inactive; MrgX1 ag: inactive; RGS4 pot: inactive; MrgX1 allo act: inactive; MrgX1 antagonist: inactive; RGS4 inh valid: inactive; M3R Ca ctr: inactive; M3R basal Ca ctr: inactive

Results for O=C(CC(Nc1ccc(F)cc1)C(=O)OCC(=O)c1cccs1)c1ccccc1 (stereo not given) ?
RGS4 inh: 6.15*; MrgX1 ag: inactive; RGS4 pot: inactive; MrgX1 allo act: inactive; MrgX1 antagonist: inactive; RGS4 inh valid: inactive; M3R Ca ctr: inactive; M3R basal Ca ctr: inactive

How did O=C(CC1C(=O)NCCN1C(=O)Nc1ccc(C(F)(F)F)cc1)Nc1ccc(F)cc1 (stereo not given) do in these assays?
RGS4 inh: 24*; MrgX1 ag: inactive; RGS4 pot: inactive; MrgX1 allo act: inactive; MrgX1 antagonist: inactive; RGS4 inh valid: 43.0%*; M3R Ca ctr: inactive; M3R basal Ca ctr: 8.0%*

Results for Cc1ccc(NC(=S)N/N=C/c2c(C)[nH]c3ccccc23)cc1 ?
RGS4 inh: 4.93*; MrgX1 ag: inactive; RGS4 pot: inactive; MrgX1 allo act: inactive; MrgX1 antagonist: inactive; RGS4 inh valid: 6.5%*; M3R Ca ctr: inactive; M3R basal Ca ctr: 12.0%*

How did CC(=O)N/N=c1\sc2ccccc2n1C do in these assays?
RGS4 inh: inactive; MrgX1 ag: inactive; RGS4 pot: inactive; MrgX1 allo act: inactive; MrgX1 antagonist: inactive

Results for Cc1c(/C=N/NC(=O)CNc2ccccc2)c2ccccn2c1C(=O)c1ccncc1 ?
RGS4 inh: inactive; MrgX1 ag: inactive; RGS4 pot: inactive; MrgX1 allo act: inactive; MrgX1 antagonist: inactive; RGS4 inh valid: inactive; M3R Ca ctr: inactive; M3R basal Ca ctr: inactive

What do the screens show for `CC(C)(Cc1ccccc1)/[N+]([O-])=C\c1ccc(C(F)(F)F)cc1`?
RGS4 inh: inactive; MrgX1 ag: inactive; RGS4 pot: inactive; MrgX1 allo act: inactive; MrgX1 antagonist: inactive

What do the screens show for `O=C(Cc1cccs1)Nc1nnc(SCC(=O)N2CCCCC2)s1`?
RGS4 inh: inactive; MrgX1 ag: inactive; RGS4 pot: inactive; MrgX1 allo act: inactive; MrgX1 antagonist: inactive

Results for CC1CC(C)CN(CCCn2c(=S)[nH]c3ccccc3c2=O)C1 (stereo not given) ?
RGS4 inh: 12.8*; MrgX1 ag: inactive; RGS4 pot: inactive; MrgX1 allo act: inactive; MrgX1 antagonist: inactive; RGS4 inh valid: 92.0%*; M3R Ca ctr: 77.0%*; M3R basal Ca ctr: 11.0%*

How did CCc1cccc(CC)c1NC(=S)NCCc1c(C)[nH]c2ccc(C)cc12 do in these assays?
RGS4 inh: inactive; MrgX1 ag: inactive; RGS4 pot: inactive; MrgX1 allo act: inactive; MrgX1 antagonist: inactive; M3R Ca ctr: inactive; M3R basal Ca ctr: inactive

Results for CC(=O)/C=C/n1c(=S)oc2ccccc21 ?
RGS4 inh: 10.1*; MrgX1 ag: inactive; RGS4 pot: inactive; MrgX1 allo act: inactive; MrgX1 antagonist: inactive; RGS4 inh valid: 21.0%*; M3R Ca ctr: inactive; M3R basal Ca ctr: 7.0%*

What do the screens show for `CCOc1cc(-c2ccc(N)c(OCC)c2)ccc1N`?
RGS4 inh: inactive; MrgX1 ag: inactive; RGS4 pot: inactive; MrgX1 allo act: inactive; MrgX1 antagonist: inactive

What do the screens show for `CCN(CC)CCN1C(=O)C(=O)/C(=C(/O)c2ccc(S(=O)(=O)N3CCOCC3)cc2)C1c1ccc(C)cc1` (stereo not given)?
RGS4 inh: inactive; MrgX1 ag: inactive; RGS4 pot: inactive; MrgX1 allo act: inactive; MrgX1 antagonist: inactive

Results for N#CC1=C(N)Oc2c(oc(CO)cc2=O)C1c1ccsc1 (stereo not given) ?
RGS4 inh: inactive; MrgX1 ag: inactive; RGS4 pot: inactive; MrgX1 allo act: inactive; MrgX1 antagonist: inactive

Source: PubChem
